According to ChEMBL document CHEMBL3352109, “Synthesis and antifungal activity of substituted salicylaldehyde hydrazones, hydrazides and sulfohydrazides” (Bioorg Med Chem, 2014):
≈ marks a conversion by molar mass, not a printed value. Calls of active or inactive are those of the source. The rule behind the calls is not given here.

Experiments:
Candida albicans [1] = assay: Antifungal activity against Candida albicans ATCC 10231 at 125 ug/ml by NCCLS method; type: functional, organism-based
Nakaseomyces glabratus [2] = assay: Antifungal activity against Candida glabrata ATCC 48435 at 125 ug/ml by NCCLS method; type: functional, organism-based
Candida albicans [3] = assay: Antifungal activity against Candida albicans ATCC 10231 by NCCLS method; type: functional
How it was run: (§1)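 Broth dilution per NCCLS yeast reference method, in HEPES-buffered RPMI with 1% DMSO. MIC80 is the lowest concentration giving more than 80% growth inhibition versus positive (no-drug) controls. Read by visual scoring, not absorbance. Highest level tested 125 µg/mL.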

Nakaseomyces glabratus [4] = assay: Antifungal activity against Candida glabrata ATCC 48435 by NCCLS method; type: functional; how it was run: as §1

Q: Which Activity (Candida albicans [1]) does the source give for O=[N+]([O-])c1ccc(S(=O)(=O)N/N=C/c2cc(Cl)ccc2O)cc1 here?
A: inactive

Q: What about the Activity (Nakaseomyces glabratus [2]) of the same molecule?
A: inactive

Q: N/N=C/c1cc([N+](=O)[O-])ccc1O was tested. Which MIC80 (Candida albicans [3]) did it give?
A: inactive

Q: And the MIC80 (Nakaseomyces glabratus [4])?
A: 31 µg/mL (≈ 171 µM)

Q: What does the source list for O=[N+]([O-])c1ccc(S(=O)(=O)N/N=C/c2ccccc2O)cc1?
A: Activity (Candida albicans [1]): inactive; Activity (Nakaseomyces glabratus [2]): inactive

Q: Which results are given for Cc1ccc(S(=O)(=O)N/N=C/c2cc(Cl)ccc2O)cc1?
A: Activity (Candida albicans [1]): inactive; Activity (Nakaseomyces glabratus [2]): inactive

Q: How did the MIC80 (Candida albicans [3]) turn out when CC(C)(C)c1cccc(/C=N/N)c1O was run?
A: 125 µg/mL (≈ 650 µM)

Q: And the MIC80 (Nakaseomyces glabratus [4])?
A: 62 µg/mL (≈ 322 µM)

Q: With Oc1ccc(Cl)cc1/C=N/Nc1ccccc1 as the molecule, how does the MIC80 (Candida albicans [3]) read?
A: 31 µg/mL (≈ 126 µM)

Q: And the MIC80 (Nakaseomyces glabratus [4])?
A: 31 µg/mL (≈ 126 µM)

Q: With O=[N+]([O-])c1ccc(N/N=C/c2cc(Cl)cc(Cl)c2O)cc1 as the molecule, how does the MIC80 (Candida albicans [3]) read?
A: inactive

Q: And the MIC80 (Nakaseomyces glabratus [4])?
A: 62 µg/mL (≈ 190 µM)

Q: Which results are given for Cc1ccc(O)c(/C=N/Nc2ccccc2)c1?
A: MIC80 (Candida albicans [3]): 62 µg/mL (≈ 274 µM); MIC80 (Nakaseomyces glabratus [4]): 8 µg/mL (≈ 35.4 µM)

Q: Which results are given for O=C(N/N=C/c1cccc(Br)c1O)c1ccc([N+](=O)[O-])cc1?
A: MIC80 (Candida albicans [3]): 31 µg/mL (≈ 85.1 µM); MIC80 (Nakaseomyces glabratus [4]): 31 µg/mL (≈ 85.1 µM)

Q: Which results are given for O=C(N/N=C/c1cc(Cl)ccc1O)c1ccc(O)cc1?
A: MIC80 (Candida albicans [3]): inactive; MIC80 (Nakaseomyces glabratus [4]): 62 µg/mL (≈ 213 µM)

Q: Which MIC80 (Candida albicans [3]) does the source give for Cc1ccc(O)c(/C=N/NC(=O)c2ccccc2O)c1 here?
A: 16 µg/mL (≈ 59.2 µM)

Q: And the MIC80 (Nakaseomyces glabratus [4])?
A: inactive

Q: For O=C(N/N=C/c1cc(Br)ccc1O)c1ccccc1O, which MIC80 (Candida albicans [3]) is on record?
A: 8 µg/mL (≈ 23.9 µM)

Q: What about the MIC80 (Nakaseomyces glabratus [4]) of the same molecule?
A: 62 µg/mL (≈ 185 µM)

Q: With O=[N+]([O-])c1ccc(N/N=C/c2cc(Br)cc(Br)c2O)cc1 as the molecule, how does the MIC80 (Candida albicans [3]) read?
A: inactive

Q: And the MIC80 (Nakaseomyces glabratus [4])?
A: 62 µg/mL (≈ 149 µM)

Q: Which results are given for O=[N+]([O-])c1ccc(S(=O)(=O)N/N=C/c2cc([N+](=O)[O-])ccc2O)cc1?
A: Activity (Candida albicans [1]): inactive; Activity (Nakaseomyces glabratus [2]): inactive

Q: O=S(=O)(N/N=C/c1ccccc1O)c1ccc2ccccc2c1 was tested. Which Activity (Candida albicans [1]) did it give?
A: inactive

Q: And the Activity (Nakaseomyces glabratus [2])?
A: inactive

Q: For O=[N+]([O-])c1ccc(N/N=C/c2ccc(O)cc2O)cc1, which MIC80 (Candida albicans [3]) is on record?
A: inactive

Q: What about the MIC80 (Nakaseomyces glabratus [4]) of the same molecule?
A: 1 µg/mL (≈ 3.66 µM)

Q: Which results are given for COc1ccc(O)c(/C=N/NS(=O)(=O)c2ccc(Br)cc2)c1?
A: Activity (Candida albicans [1]): inactive; Activity (Nakaseomyces glabratus [2]): inactive

Q: Which MIC80 (Candida albicans [3]) does the source give for COc1ccc(O)c(/C=N/NC(=O)c2ccccc2)c1 here?
A: 4 µg/mL (≈ 14.8 µM)

Q: And the MIC80 (Nakaseomyces glabratus [4])?
A: 0.5 µg/mL (≈ 1.85 µM)

Q: With O=S(=O)(N/N=C/c1cc(Cl)ccc1O)c1ccccc1 as the molecule, how does the Activity (Candida albicans [1]) read?
A: inactive

Q: What about the Activity (Nakaseomyces glabratus [2]) of the same molecule?
A: inactive

Q: O=C(N/N=C/c1cc([N+](=O)[O-])ccc1O)c1ccc([N+](=O)[O-])cc1 was tested. Which MIC80 (Candida albicans [3]) did it give?
A: inactive

Q: And the MIC80 (Nakaseomyces glabratus [4])?
A: 16 µg/mL (≈ 48.4 µM)

Q: What does the source list for N/N=C/c1cc(Cl)ccc1O?
A: MIC80 (Candida albicans [3]): 62 µg/mL (≈ 363 µM); MIC80 (Nakaseomyces glabratus [4]): 31 µg/mL (≈ 182 µM)

Q: For N/N=C/c1cc(Cl)cc(Cl)c1O, which MIC80 (Candida albicans [3]) is on record?
A: 16 µg/mL (≈ 78 µM)

Q: What about the MIC80 (Nakaseomyces glabratus [4]) of the same molecule?
A: 62 µg/mL (≈ 302 µM)

Q: O=C(N/N=C/c1cc(Cl)ccc1O)c1ccccc1O was tested. Which MIC80 (Candida albicans [3]) did it give?
A: 8 µg/mL (≈ 27.5 µM)

Q: And the MIC80 (Nakaseomyces glabratus [4])?
A: inactive

Q: What does the source list for O=C(N/N=C/c1ccccc1O)c1ccccc1O?
A: MIC80 (Candida albicans [3]): 16 µg/mL (≈ 62.4 µM); MIC80 (Nakaseomyces glabratus [4]): 8 µg/mL (≈ 31.2 µM)

Q: Which Activity (Candida albicans [1]) does the source give for COc1ccc(S(=O)(=O)N/N=C/c2cc(C)ccc2O)cc1 here?
A: inactive

Q: What about the Activity (Nakaseomyces glabratus [2]) of the same molecule?
A: inactive

Q: Which MIC80 (Candida albicans [3]) does the source give for Oc1ccccc1/C=N/Nc1ccccc1 here?
A: 16 µg/mL (≈ 75.4 µM)

Q: And the MIC80 (Nakaseomyces glabratus [4])?
A: 16 µg/mL (≈ 75.4 µM)

Q: With O=C(N/N=C/c1ccc(/C=N/NC(=O)c2ccc([N+](=O)[O-])cc2)cc1)c1ccc([N+](=O)[O-])cc1 as the molecule, how does the MIC80 (Candida albicans [3]) read?
A: inactive

Q: What about the MIC80 (Nakaseomyces glabratus [4]) of the same molecule?
A: inactive

Q: How did the Activity (Candida albicans [1]) turn out when Cc1ccc(O)c(/C=N/NS(=O)(=O)c2ccc(Br)cc2)c1 was run?
A: inactive

Q: And the Activity (Nakaseomyces glabratus [2])?
A: inactive

Q: With COc1ccc(O)c(/C=N/NC(=O)c2ccccc2O)c1 as the molecule, how does the MIC80 (Candida albicans [3]) read?
A: 16 µg/mL (≈ 55.9 µM)

Q: And the MIC80 (Nakaseomyces glabratus [4])?
A: 16 µg/mL (≈ 55.9 µM)

Q: CC(C)(C)c1cccc(/C=N/NC(=O)c2ccc([N+](=O)[O-])cc2)c1O was tested. Which MIC80 (Candida albicans [3]) did it give?
A: 31 µg/mL (≈ 90.8 µM)

Q: What about the MIC80 (Nakaseomyces glabratus [4]) of the same molecule?
A: 125 µg/mL (≈ 366 µM)

Q: For O=C(N/N=C/c1cc(Br)ccc1O)c1ccc([N+](=O)[O-])cc1, which MIC80 (Candida albicans [3]) is on record?
A: 1 µg/mL (≈ 2.75 µM)

Q: And the MIC80 (Nakaseomyces glabratus [4])?
A: 2 µg/mL (≈ 5.49 µM)

Q: Oc1c(Br)cccc1/C=N/Nc1ccccc1 was tested. Which MIC80 (Candida albicans [3]) did it give?
A: 8 µg/mL (≈ 27.5 µM)

Q: And the MIC80 (Nakaseomyces glabratus [4])?
A: 16 µg/mL (≈ 55 µM)

Q: O=S(=O)(N/N=C/c1cc(Br)ccc1O)c1ccccc1 was tested. Which Activity (Candida albicans [1]) did it give?
A: inactive

Q: What about the Activity (Nakaseomyces glabratus [2]) of the same molecule?
A: inactive

Q: O=C(N/N=C/c1cc(Br)ccc1O)c1ccccc1 was tested. Which MIC80 (Candida albicans [3]) did it give?
A: 2 µg/mL (≈ 6.27 µM)

Q: What about the MIC80 (Nakaseomyces glabratus [4]) of the same molecule?
A: 2 µg/mL (≈ 6.27 µM)

Q: With CC(C)(C)c1cccc(/C=N/Nc2ccc([N+](=O)[O-])cc2)c1O as the molecule, how does the MIC80 (Candida albicans [3]) read?
A: inactive

Q: What about the MIC80 (Nakaseomyces glabratus [4]) of the same molecule?
A: inactive

Q: O=Cc1ccc(/C=N/Nc2ccc([N+](=O)[O-])cc2[N+](=O)[O-])cc1 was tested. Which MIC80 (Candida albicans [3]) did it give?
A: inactive

Q: What about the MIC80 (Nakaseomyces glabratus [4]) of the same molecule?
A: inactive

Q: O=C(N/N=C/c1cc(Cl)cc(Cl)c1O)c1ccc([N+](=O)[O-])cc1 was tested. Which MIC80 (Candida albicans [3]) did it give?
A: 31 µg/mL (≈ 87.5 µM)

Q: And the MIC80 (Nakaseomyces glabratus [4])?
A: 125 µg/mL (≈ 353 µM)

Q: Oc1c(Br)cc(Br)cc1/C=N/Nc1ccccc1 was tested. Which MIC80 (Candida albicans [3]) did it give?
A: inactive

Q: What about the MIC80 (Nakaseomyces glabratus [4]) of the same molecule?
A: 62 µg/mL (≈ 168 µM)

Q: What does the source list for O=[N+]([O-])c1ccc(O)c(/C=N/Nc2ccccc2)c1?
A: MIC80 (Candida albicans [3]): 31 µg/mL (≈ 121 µM); MIC80 (Nakaseomyces glabratus [4]): 16 µg/mL (≈ 62.2 µM)

Q: Which results are given for COc1ccc(S(=O)(=O)N/N=C/c2cc(Cl)ccc2O)cc1?
A: Activity (Candida albicans [1]): inactive; Activity (Nakaseomyces glabratus [2]): inactive

Q: For Oc1c(Cl)cc(Cl)cc1/C=N/Nc1ccccc1, which MIC80 (Candida albicans [3]) is on record?
A: 125 µg/mL (≈ 445 µM)

Q: And the MIC80 (Nakaseomyces glabratus [4])?
A: 125 µg/mL (≈ 445 µM)

Q: For Cc1ccc(S(=O)(=O)N/N=C/c2cc(Br)ccc2O)cc1, which Activity (Candida albicans [1]) is on record?
A: inactive

Q: And the Activity (Nakaseomyces glabratus [2])?
A: inactive

Q: O=C(N/N=C/c1cc(Br)cc(Br)c1O)c1ccccc1 was tested. Which MIC80 (Candida albicans [3]) did it give?
A: 8 µg/mL (≈ 20.1 µM)

Q: And the MIC80 (Nakaseomyces glabratus [4])?
A: 31 µg/mL (≈ 77.9 µM)
